Reference: ChEMBL document CHEMBL4219124, “Alleviating CYP and hERG liabilities by structure optimization of dihydrofuran-fused tricyclic benzo[d]imidazole series - Potent, selective and orally efficacious microsomal prostaglandin E synthase-1 (mPGES-1) inhibitors: Part-2” (Bioorg Med Chem Lett, 2018)

Key:
[1] = Metabolic stability in guinea pig liver microsomes assessed as parent compound remaining at 1 uM after 60 mins in presence of NADPH by LC-MS/MS analysis; type: ADME, Cavia porcellus, microsome; conditions: read-out: Stability
How it was run: (§1)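 Compound incubated 60 min at 37 °C with human, rat or guinea pig liver microsomes; percent parent remaining, triplicates.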

[2] = Tmax in Sprague-Dawley rat at 10 mg/kg, po; type: ADME, organism-based; conditions: in vivo
How it was run: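 Tmax from oral 10 mg/kg dosing. Rat: male Sprague-Dawley, 0.5% MC suspension, n = 3. Guinea pig: 20% NMP + 0.5% MC suspension, n = 3. Dog and monkey: 2.5 μL/mL Tween 80 + 0.5% MC suspension.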

[3] = Cmax in Sprague-Dawley rat at 10 mg/kg, po; type: ADME, organism-based; parameters: dose 10 mg/kg, route oral; conditions: in vivo
How it was run: (§2)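 Single oral dose of 10 mg/kg. Cmax and AUC0-24 taken from the oral arm. Rat: male Sprague-Dawley, dosed in 0.5% methylcellulose suspension, mean ± SD (n = 3). Guinea pig: 20% NMP + 0.5% MC suspension, mean ± SD (n = 3). Dog and cynomolgus monkey: 2.5 μL/mL Tween 80 + 0.5 (w/v) MC suspension.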

[4] = Clearance in Sprague-Dawley rat at 1 mg/kg, iv; type: ADME, organism-based; conditions: in vivo
How it was run: (§3)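 Intravenous dose of 1 mg/kg; clearance and Vz derived from the i.v. arm. Rat (male Sprague-Dawley) vehicle 20% NMP + 20% ethanol + 60% PEG 200, mean ± SD (n = 3). Dog vehicle 20% NMP + 20% EtOH + 10% PG + 50% PEG 200:water (3:2). Monkey vehicle 10% NMP + 10% ethanol + 10% PEG + 70% PEG200:water (3:2).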

[5] = Inhibition of human U937 cells-derived COX1 assessed as decrease in PGE2 production at 10 uM using arachidonic acid as substrate preincubated for 15 mins prior to substrate addition for 5 mins relative to control; conditions: COX1 derived from U937 cells, probe arachidonic acid
How it was run: (§4)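 Selectivity panel against other prostanoid-pathway enzymes. % inhibition values are means of at least two experiments, each in duplicate.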

[6] = target: T1, Prostaglandin E synthase (Homo sapiens, UniProt O14684); test: Inhibition of recombinant human mPGES1 expressed in CHO cells assessed as reduction in PGE2 production using PGH2 as substrate incubated for 10 mins followed by substrate addition measured for 1 min; type: cell-based
T1 sequence (O14684 whole entry): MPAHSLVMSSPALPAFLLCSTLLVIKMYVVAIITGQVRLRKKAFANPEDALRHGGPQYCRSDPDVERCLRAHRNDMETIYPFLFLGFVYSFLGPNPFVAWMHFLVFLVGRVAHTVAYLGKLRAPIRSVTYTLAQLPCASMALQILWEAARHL

[7] = AUC (0 to 24 hrs) in Sprague-Dawley rat at 10 mg/kg, po; type: ADME, organism-based; parameters: dose 10 mg/kg, time < 24 hr, route oral; conditions: in vivo; how it was run: as §2
[8] = Apparent volume of distribution in Sprague-Dawley rat at 1 mg/kg, iv; type: ADME, organism-based; conditions: in vivo, read-out: Vz; how it was run: as §3
[9] = system: Prostaglandin F synthase (Homo sapiens); test: Inhibition of human PGF synthase assessed as decrease in PGF2alpha production at 10 uM relative to control
[10] = Ratio of drug uptake in brain to plasma of Dunkin-Hartley guinea pig at 10 mg/kg, po; type: ADME, organism-based, Cavia porcellus; conditions: for Kp: Dunkin-Hartley, brain/plasma, read-out: BPR
[11] = target: T2, Prostaglandin E synthase (Mus musculus) (UniProt Q9JM51); test: Inhibition of mouse mPGES1 expressed in CHO cells assessed as reduction in PGE2 production at 10 uM using PGH2 as substrate incubated for 10 mins followed by substrate addition measured for 1 min relative to control
T2 sequence (whole entry): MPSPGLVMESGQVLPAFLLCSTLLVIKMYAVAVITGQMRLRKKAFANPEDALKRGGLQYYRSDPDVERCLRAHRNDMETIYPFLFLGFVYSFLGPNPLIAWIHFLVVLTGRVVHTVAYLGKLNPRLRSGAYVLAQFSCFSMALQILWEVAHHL
How it was run: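 Rodent enzyme protocol run as for the human and guinea pig mPGES-1 enzyme assays; single-concentration percent inhibition.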

[12] = Metabolic stability in rat liver microsomes assessed as parent compound remaining at 1 uM after 60 mins in presence of NADPH by LC-MS/MS analysis; type: ADME, microsome; conditions: read-out: Stability; how it was run: as §1
[13] = Protein binding in human plasma at 10 uM after 5 hrs by equilibrium dialysis based LC-MS/MS analysis; type: ADME, cell-free; conditions: read-out: PPB (converted)
How it was run: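 Equilibrium dialysis at 10 μM compound; result expressed as percent bound.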

[14] = target: T3, Thromboxane-A synthase (Homo sapiens) (UniProt P24557); test: Inhibition of TXAS (unknown origin) at 10 uM relative to control; how it was run: as §4
T3 sequence (whole entry): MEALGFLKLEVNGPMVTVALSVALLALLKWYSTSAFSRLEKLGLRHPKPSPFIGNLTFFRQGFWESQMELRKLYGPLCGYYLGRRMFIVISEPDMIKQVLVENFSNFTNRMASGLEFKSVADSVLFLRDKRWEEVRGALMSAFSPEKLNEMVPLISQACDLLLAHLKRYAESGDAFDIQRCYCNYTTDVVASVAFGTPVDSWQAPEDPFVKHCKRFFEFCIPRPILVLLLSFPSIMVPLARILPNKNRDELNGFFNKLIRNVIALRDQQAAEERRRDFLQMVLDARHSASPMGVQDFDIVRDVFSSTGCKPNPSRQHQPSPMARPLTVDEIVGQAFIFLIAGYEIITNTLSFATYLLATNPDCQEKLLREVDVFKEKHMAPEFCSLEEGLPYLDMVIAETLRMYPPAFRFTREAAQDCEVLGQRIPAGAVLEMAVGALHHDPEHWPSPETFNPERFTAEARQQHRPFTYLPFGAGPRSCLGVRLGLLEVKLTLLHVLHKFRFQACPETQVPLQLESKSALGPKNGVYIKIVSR

[15] = target: Prostaglandin E synthase 2 (Homo sapiens) (UniProt Q9H7Z7); test: Inhibition of mPGES2 in A23187-stimulated human THP1 cells assessed as decrease in PGE2 production at 10 uM using arachidonic acid as substrate relative to control; how it was run: as §4
Sequence of Prostaglandin E synthase 2 (Homo sapiens) (Q9H7Z7 whole entry): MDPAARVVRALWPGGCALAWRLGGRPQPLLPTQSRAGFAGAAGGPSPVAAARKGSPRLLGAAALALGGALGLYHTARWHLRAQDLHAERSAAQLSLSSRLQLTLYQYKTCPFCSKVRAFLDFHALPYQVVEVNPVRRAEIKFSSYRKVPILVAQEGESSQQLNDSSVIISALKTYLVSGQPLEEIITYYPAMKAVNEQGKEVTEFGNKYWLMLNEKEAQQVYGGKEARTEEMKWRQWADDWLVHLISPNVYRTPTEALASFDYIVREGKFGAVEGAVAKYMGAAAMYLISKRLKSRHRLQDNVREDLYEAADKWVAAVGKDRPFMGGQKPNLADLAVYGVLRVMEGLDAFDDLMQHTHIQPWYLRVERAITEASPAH

remaining at 1 h, 1 µM [1] | Tmax [2] | Cmax [3] | clearance [4] | inhibition at 5 min, 10 µM [5] | IC50 [6] | AUC(0-t) at 24 h [7] | Vd [8] | inhibition [9] | Kp [10] | inhibition [11] | remaining at 1 h, 1 µM [12] | fraction unbound at 5 h, 10 µM [13] | inhibition [14] | inhibition [15] | BPR ([10]; brain, BLD = below limit of detection) | SMILES
71% | 4 h | 344 ng/mL | 16.2 mL/min/kg | 7.8% | 8.4 nM | 4020 ng·h/mL | 3.77 L/kg | 15.4% | 0.58 | 10.9% | 88% | 0.0004 | 1.3% | 7.8% | – | CC1(C)Cc2c(c(C(=O)Nc3ccc(C(F)(F)F)cn3)cc3nc(Nc4c(Cl)cccc4Cl)[nH]c23)O1
100% | 2 h | 995 ng/mL | 11.2 mL/min/kg | 8.27% | 5 nM | 11000 ng·h/mL | 3.85 L/kg | 100% | 0.44 | 22.1% | 91% | 0.0054 | 25.5% | 11.6% | – | CC1(C)Cc2c(c(C(=O)Nc3ccc(F)c(C(F)(F)F)c3)cc3nc(Nc4c(F)cccc4Cl)[nH]c23)O1
51% | – | – | – | 19.7% | 5.7 nM | – | – | 61.4% | – | 5.2% | 89% | 0.0029 | 22.1% | 7.9% | – | Cn1c(Nc2c(F)cccc2Cl)nc2cc(C(=O)Nc3cccc(C(F)(F)F)c3)c3c(c21)CC(C)(C)O3
79% | – | – | – | 14.7% | 3 nM | – | – | 99.2% | – | 14.4% | 96% | 0.0004 | 4.6% | 13.5% | – | CC1(C)Cc2c(c(C(=O)Nc3cc(C(F)(F)F)ccc3F)cc3nc(Nc4c(F)cccc4Cl)[nH]c23)O1
60% | – | – | – | 38.2% | 10 nM | – | – | – | – | 2.5% | 87% | 0.0008 | 17.2% | 3.8% | – | Cc1cccc(Cl)c1Nc1nc2cc(C(=O)Nc3cc(C(F)F)ccc3F)c3c(c2[nH]1)CC(C)(C)O3
46% | 4 h | 210 ng/mL | 8.2 mL/min/kg | 14.6% | 3.3 nM | 2580 ng·h/mL | 4.84 L/kg | 17.9% | – | 8.2% | 97% | 0.0003 | 0.87% | 23.5% | Bld | Cc1cccc(Cl)c1Nc1nc2cc(C(=O)Nc3cc(C(F)(F)F)ccc3F)c3c(c2[nH]1)CC(C)(C)O3
